Assay results taken from ChEMBL document CHEMBL1926614, “Substituted thiazoles V. synthesis and antitumor activity of novel thiazolo[2,3-b]quinazoline and pyrido[4,3-d]thiazolo[3,2-a]pyrimidine analogues” (2012).

Tests used:
Format in all cases: functional
[1] = Growth inhibition of human NCI-322M cells at 10 uM after 48 hrs by coulter counting; details: read-out: GI
Method in brief: (§1)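 Single-dose primary screen across the full NCI 60-cell-line panel. Stocks were made in DMSO and diluted in PBS to a final DMSO below 1%. Cultures at 6 × 10⁴ cells/ml were run in duplicate wells alongside PBS/DMSO vehicle controls at 37 °C in humidified 5% CO₂. Data were expressed as percent growth of treated cells.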

SK-MEL-28 = assay: Growth inhibition of human SK-MEL-28 cells at 10 uM after 48 hrs by coulter counting; details: SK-MEL-28, 48 h, read-out: GI; method in brief: as §1
MDA-MB-435 = assay: Growth inhibition of human MDA-MB-435 cells at 10 uM after 48 hrs by coulter counting; details: MDA-MB-435, 48 h, read-out: GI; method in brief: as §1
U-251 = assay: Growth inhibition of human U251 cells at 10 uM after 48 hrs by coulter counting; details: U-251, 48 h, read-out: GI
Method in brief: (§2)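 Single-dose screen in the NCI 60 human tumor cell line panel (nine subpanels). Compounds dissolved in DMSO and diluted in phosphate buffered saline, keeping final DMSO below 1%. Added in duplicate wells to cells at 6 × 10⁴ cells/ml. Controls held PBS and DMSO at matching dilutions. Incubated at 37 °C, humidified, 5% CO₂. Reported as percent growth of treated cells.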

RPMI-8226 = assay: Growth inhibition of human RPMI8226 cells at 10 uM after 48 hrs by coulter counting; details: RPMI-8226, 48 h, read-out: GI; method in brief: as §1
NCI-H226 = assay: Growth inhibition of human NCI-H226 cells at 10 uM after 48 hrs by coulter counting; details: NCI-H226, 48 h, read-out: GI; method in brief: as §1
K562 = assay: Growth inhibition of human K562 cells at 10 uM after 48 hrs by coulter counting; details: K562, 48 h, read-out: GI; method in brief: as §1
UACC-62 = assay: Growth inhibition of human UACC62 cells at 10 uM after 48 hrs by coulter counting; details: UACC-62, 48 h, read-out: GI; method in brief: as §2
SNB-75 = assay: Growth inhibition of human SNB75 cells at 10 uM after 48 hrs by coulter counting; details: SNB-75, 48 h, read-out: GI; method in brief: as §1
DU-145 = assay: Growth inhibition of human DU145 cells at 10 uM after 48 hrs by coulter counting; details: DU-145, 48 h, read-out: GI; method in brief: as §1
SK-MEL-5 = assay: Growth inhibition of human SK-MEL-5 cells at 10 uM after 48 hrs by coulter counting; details: SK-MEL-5, 48 h, read-out: GI; method in brief: as §1
MCF7 = assay: Growth inhibition of human MCF7 cells at 10 uM after 48 hrs by coulter counting; details: MCF7, 48 h, read-out: GI; method in brief: as §1
T47D = assay: Growth inhibition of human T47D cells at 10 uM after 48 hrs by coulter counting; details: read-out: GI; method in brief: as §2
UO-31 = assay: Growth inhibition of human UO31 cells at 10 uM after 48 hrs by coulter counting; details: UO-31, 48 h, read-out: GI; method in brief: as §2
ACHN = assay: Growth inhibition of human ACHN cells at 10 uM after 48 hrs by coulter counting; details: read-out: GI; method in brief: as §1
LOX IMVI = assay: Growth inhibition of human LOXIMVI cells at 10 uM after 48 hrs by coulter counting; details: read-out: GI; method in brief: as §1
MOLT-4 = assay: Growth inhibition of human MOLT4 cells at 10 uM after 48 hrs by coulter counting; details: MOLT-4, 48 h, read-out: GI; method in brief: as §1
HL-60(TB) = assay: Growth inhibition of human HL-60(TB) cells at 10 uM after 48 hrs by coulter counting; details: HL-60, 48 h, read-out: GI
Method in brief: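 Test compound was dissolved in DMSO and diluted in phosphate-buffered saline to a final DMSO level below 1%. Dilutions were plated in duplicate with cell culture at 6 × 10⁴ cells/ml. Vehicle controls held PBS and DMSO at matching dilutions. Incubation was at 37 °C, humidified, under 5% CO₂. Data were reported as percent growth of treated cells.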

SF-539 = assay: Growth inhibition of human SF539 cells at 10 uM after 48 hrs by coulter counting; details: SF-539, 48 h, read-out: GI; method in brief: as §1
NCI-H23 = assay: Growth inhibition of human NCI-H23 cells at 10 uM after 48 hrs by coulter counting; details: NCI-H23, 48 h, read-out: GI; method in brief: as §1
SF-268 = assay: Growth inhibition of human SF268 cells at 10 uM after 48 hrs by coulter counting; details: SF-268, 48 h, read-out: GI; method in brief: as §1
IGROV-1 = assay: Growth inhibition of human IGROV1 cells at 10 uM after 48 hrs by coulter counting; details: IGROV-1, 48 h, read-out: GI; method in brief: as §1
NCI-H522 = assay: Growth inhibition of human NCI-H522 cells at 10 uM after 48 hrs by coulter counting; details: NCI-H522, 48 h, read-out: GI; method in brief: as §1
EKVX = assay: Growth inhibition of human EKVX cells at 10 uM after 48 hrs by coulter counting; details: read-out: GI; method in brief: as §1
A498 = assay: Growth inhibition of human A498 cells at 10 uM after 48 hrs by coulter counting; details: A498, 48 h, read-out: GI; method in brief: as §1
CCRF-CEM = assay: Growth inhibition of human CCRF-CEM cells at 10 uM after 48 hrs by coulter counting; details: read-out: GI; method in brief: as §1
CAKI-1 = assay: Growth inhibition of human Caki1 cells at 10 uM after 48 hrs by coulter counting; details: CAKI-1, 48 h, read-out: GI; method in brief: as §1
SK-MEL-2 = assay: Growth inhibition of human SK-MEL-2 cells at 10 uM after 48 hrs by coulter counting; details: SK-MEL-2, 48 h, read-out: GI; method in brief: as §1
BT-549 = assay: Growth inhibition of human BT549 cells at 10 uM after 48 hrs by coulter counting; details: BT-549, 48 h, read-out: GI; method in brief: as §1
HCT-116 = assay: Growth inhibition of human HCT116 cells at 10 uM after 48 hrs by coulter counting; details: HCT-116, 48 h, read-out: GI; method in brief: as §1
OVCAR-4 = assay: Growth inhibition of human OVCAR4 cells at 10 uM after 48 hrs by coulter counting; details: OVCAR-4, 48 h, read-out: GI; method in brief: as §1
M14 = assay: Growth inhibition of human M14 cells at 10 uM after 48 hrs by coulter counting; details: M14, 48 h, read-out: GI; method in brief: as §1
NCI/ADR-RES = assay: Growth inhibition of human NCI/ADR-RES cells at 10 uM after 48 hrs by coulter counting; details: read-out: GI; method in brief: as §1
UACC-257 = assay: Growth inhibition of human UACC257 cells at 10 uM after 48 hrs by coulter counting; details: UACC-257, 48 h, read-out: GI; method in brief: as §2
KM12 = assay: Growth inhibition of human KM12 cells at 10 uM after 48 hrs by coulter counting; details: KM12, 48 h, read-out: GI; method in brief: as §1
HCC 2998 = assay: Growth inhibition of human HCC2998 cells at 10 uM after 48 hrs by coulter counting; details: HCC 2998, 48 h, read-out: GI; method in brief: as §1
SF-295 = assay: Growth inhibition of human SF295 cells at 10 uM after 48 hrs by coulter counting; details: SF-295, 48 h, read-out: GI; method in brief: as §1
NCI-H460 = assay: Growth inhibition of human NCI-H460 cells at 10 uM after 48 hrs by coulter counting; details: NCI-H460, 48 h, read-out: GI; method in brief: as §1
SNB-19 = assay: Growth inhibition of human SNB19 cells at 10 uM after 48 hrs by coulter counting; details: SNB-19, 48 h, read-out: GI; method in brief: as §1
HOP-62 = assay: Growth inhibition of human HOP62 cells at 10 uM after 48 hrs by coulter counting; details: HOP-62, 48 h, read-out: GI; method in brief: as §1
HT-29 = assay: Growth inhibition of human HT-29 cells at 10 uM after 48 hrs by coulter counting; details: HT-29, 48 h, read-out: GI; method in brief: as §1
A549 = assay: Growth inhibition of human A549 cells at 10 uM after 48 hrs by coulter counting; details: A549, 48 h, read-out: GI; method in brief: as §1

## COc1ccc(/C=C2\CCCC3=C2N=C2SC=C(C)N2C3c2ccc(OC)cc2)cc1 (configuration not stated)
[1]
  inhibition of growth at 10 µM: > 10%
SK-MEL-28
  inhibition of growth at 10 µM: > 10%
MDA-MB-435
  inhibition of growth at 10 µM: > 10%
U-251
  inhibition of growth at 10 µM: > 10%
RPMI-8226
  inhibition of growth at 10 µM: 13.5%
NCI-H226
  inhibition of growth at 10 µM: > 10%
K562
  inhibition of growth at 10 µM: > 10%
UACC-62
  inhibition of growth at 10 µM: > 10%
SNB-75
  inhibition of growth at 10 µM: > 10%
DU-145
  inhibition of growth at 10 µM: > 10%
SK-MEL-5
  inhibition of growth at 10 µM: > 10%
MCF7
  inhibition of growth at 10 µM: > 10%
T47D
  inhibition of growth at 10 µM: > 10%
UO-31
  inhibition of growth at 10 µM: 23.3%
ACHN
  inhibition of growth at 10 µM: > 10%
LOX IMVI
  inhibition of growth at 10 µM: > 10%
MOLT-4
  inhibition of growth at 10 µM: > 10%
HL-60(TB)
  inhibition of growth at 10 µM: > 10%
SF-539
  inhibition of growth at 10 µM: > 10%
NCI-H23
  inhibition of growth at 10 µM: > 10%
SF-268
  inhibition of growth at 10 µM: > 10%
IGROV-1
  inhibition of growth at 10 µM: > 10%
NCI-H522
  inhibition of growth at 10 µM: > 10%
EKVX
  inhibition of growth at 10 µM: > 10%
A498
  inhibition of growth at 10 µM: 36%
CCRF-CEM
  inhibition of growth at 10 µM: > 10%
CAKI-1
  inhibition of growth at 10 µM: 12.5%
SK-MEL-2
  inhibition of growth at 10 µM: > 10%
BT-549
  inhibition of growth at 10 µM: > 10%
HCT-116
  inhibition of growth at 10 µM: > 10%
OVCAR-4
  inhibition of growth at 10 µM: > 10%
M14
  inhibition of growth at 10 µM: > 10%
NCI/ADR-RES
  inhibition of growth at 10 µM: > 10%
UACC-257
  inhibition of growth at 10 µM: > 10%
KM12
  inhibition of growth at 10 µM: > 10%
HCC 2998
  inhibition of growth at 10 µM: > 10%
SF-295
  inhibition of growth at 10 µM: > 10%
NCI-H460
  inhibition of growth at 10 µM: > 10%
SNB-19
  inhibition of growth at 10 µM: > 10%
HOP-62
  inhibition of growth at 10 µM: > 10%
HT-29
  inhibition of growth at 10 µM: > 10%
A549
  inhibition of growth at 10 µM: > 10%
